ChEMBL document CHEMBL1136923, “Highly potent, orally available anti-inflammatory broad-spectrum chemokine inhibitors” (J Med Chem, 2009)
Blank lines part the entries; values can stand above or below the compound they belong to.

Columns and labels:
[1] = molecular target: C-C chemokine receptor type 2 (Homo sapiens) (UniProt P41597); assay: Antagonist activity at CCR2 in human THP1 cells assessed as inhibition of CCL2-induced chemotaxis after 2 hrs by microtiter format trans-well migration assay; type: functional, cell-based; details: THP-1
Outline: (§1)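 Microtiter trans-well migration assay in Gey's balanced salt solution with 1 mg/mL endotoxin-free BSA, no fetal calf serum. Migration ran 2 h at 37 °C. Compounds dissolved in DMSO and added to both top and bottom compartments, final DMSO 1%.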

[2] = molecular target: C-C chemokine receptor type 2 (Homo sapiens) (UniProt P41597); assay: Antagonist activity at CCR2 in human THP1 cells assessed as inhibition of CCL2-induced chemotaxis at 1000 nM after 2 hrs by microtiter format trans-well migration assay; type: functional, cell-based; details: THP-1; outline: as §1
[3] = molecular target: C-C chemokine receptor type 2 (Homo sapiens) (UniProt P41597); assay: Antagonist activity at CCR2 in human THP1 cells assessed as inhibition of CCL2-induced chemotaxis at 100 nM after 2 hrs by microtiter format trans-well migration assay; type: functional, cell-based; details: THP-1; outline: as §1
[4] = molecular target: C-C chemokine receptor type 2 (Homo sapiens) (UniProt P41597); assay: Antagonist activity at CCR2 in human THP1 cells assessed as inhibition of CCL2-induced chemotaxis at 10 nM after 2 hrs by microtiter format trans-well migration assay; type: functional, cell-based; details: THP-1; outline: as §1
[5] = molecular target: C-C chemokine receptor type 2 (Homo sapiens) (UniProt P41597); assay: Antagonist activity at CCR2 in human THP1 cells assessed as inhibition of CCL2-induced chemotaxis at 1 nM after 2 hrs by microtiter format trans-well migration assay; type: functional, cell-based; details: THP-1; outline: as §1
[6] = molecular target: C-C chemokine receptor type 2 (Homo sapiens) (UniProt P41597); assay: Antagonist activity at CCR2 in human THP1 cells assessed as inhibition of CCL2-induced chemotaxis at 0.1 nM after 2 hrs by microtiter format trans-well migration assay; type: functional, cell-based; details: THP-1; outline: as §1
[7] = molecular target: C-C chemokine receptor type 2 (Homo sapiens) (UniProt P41597); assay: Antagonist activity at CCR2 in human THP1 cells assessed as inhibition of CCL2-induced chemotaxis at 0.01 nM after 2 hrs by microtiter format trans-well migration assay; type: functional, cell-based; details: THP-1; outline: as §1
Mus musculus [8] = assay: Antiinflammatory activity in sc dosed mouse assessed as inhibition of LPS-induced TNFalpha upregulation measured 2 hrs after LPS challenge; type: functional
Mus musculus [9] = assay: Antiinflammatory activity in sc dosed mouse assessed as inhibition of LPS-induced TNFalpha upregulation measured 2 hrs after LPS challenge relative to control; type: functional
Outline: (§2)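 Murine sublethal LPS endotoxemia screen. LPS is injected intraperitoneally and serum TNF-α is measured 2 h later as the end point. Compound is given subcutaneously or orally in a vehicle of 0.6% DMSO plus 1% carboxymethylcellulose (final concentrations) in sterile water. Values are % relative to control.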

Mus musculus [10] = assay: Antiinflammatory activity in mouse assessed as inhibition of LPS-induced TNFalpha upregulation at 830 pg, sc measured 2 hrs after LPS challenge; type: functional; outline: as §2
Mus musculus [11] = assay: Antiinflammatory activity in po dosed mouse assessed as inhibition of LPS-induced TNFalpha upregulation measured 2 hrs after LPS challenge; type: functional
Mus musculus [12] = assay: Antiinflammatory activity in po dosed mouse assessed as inhibition of LPS-induced TNFalpha upregulation measured 2 hrs after LPS challenge relative to control; type: functional; outline: as §2
Mus musculus [13] = assay: Antiinflammatory activity in mouse assessed as inhibition of LPS-induced TNFalpha upregulation at 0.0216 ug, sc measured 2 hrs after LPS challenge; type: functional
Outline: (§3)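 Murine sublethal endotoxemia: LPS given intraperitoneally, with serum TNF-α measured 2 h after the LPS injection as the end point. Compound was given subcutaneously or orally. Vehicle was 0.6% DMSO and 1% carboxymethylcellulose (final concentrations) in sterile water. Effect is reported as % relative to control.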

Mus musculus [14] = assay: Antiinflammatory activity in mouse assessed as inhibition of LPS-induced TNFalpha upregulation at 0.000216 mg, sc measured 2 hrs after LPS challenge; type: functional
Outline: (§4)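 Murine sublethal endotoxemia: LPS given intraperitoneally, serum TNF-α measured 2 h after LPS injection. Compound vehicle 0.6% DMSO plus 1% carboxymethylcellulose (final concentrations) in sterile water.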

Mus musculus [15] = assay: Antiinflammatory activity in mouse assessed as inhibition of LPS-induced TNFalpha upregulation at 0.00216 mg, sc measured 2 hrs after LPS challenge; type: functional; outline: as §3
Mus musculus [16] = assay: Antiinflammatory activity in mouse assessed as inhibition of LPS-induced TNFalpha upregulation at 0.0216 mg, sc measured 2 hrs after LPS challenge; type: functional; outline: as §3
Mus musculus [17] = assay: Antiinflammatory activity in mouse assessed as inhibition of LPS-induced TNFalpha upregulation at 0.216 mg, sc measured 2 hrs after LPS challenge; type: functional; outline: as §3
Mus musculus [18] = assay: Antiinflammatory activity in mouse assessed as inhibition of LPS-induced TNFalpha upregulation at 624 pg, po measured 2 hrs after LPS challenge; type: functional; outline: as §2
Mus musculus [19] = assay: Antiinflammatory activity in mouse assessed as inhibition of LPS-induced TNFalpha upregulation at 0.00312 ug, po measured 2 hrs after LPS challenge; type: functional; outline: as §3
Mus musculus [20] = assay: Antiinflammatory activity in mouse assessed as inhibition of LPS-induced TNFalpha upregulation at 0.0216 ug, po measured 2 hrs after LPS challenge; type: functional; outline: as §3
Mus musculus [21] = assay: Antiinflammatory activity in mouse assessed as inhibition of LPS-induced TNFalpha upregulation at 0.078 ug, po measured 2 hrs after LPS challenge; type: functional; outline: as §3
Mus musculus [22] = assay: Antiinflammatory activity in mouse assessed as inhibition of LPS-induced TNFalpha upregulation at 0.000216 mg, po measured 2 hrs after LPS challenge; type: functional; outline: as §4
Mus musculus [23] = assay: Antiinflammatory activity in mouse assessed as inhibition of LPS-induced TNFalpha upregulation at 0.000864 mg, po measured 2 hrs after LPS challenge; type: functional; outline: as §3
Mus musculus [24] = assay: Antiinflammatory activity in mouse assessed as inhibition of LPS-induced TNFalpha upregulation at 0.0065 mg, po measured 2 hrs after LPS challenge; type: functional; outline: as §3
Mus musculus [25] = assay: Antiinflammatory activity in mouse assessed as inhibition of LPS-induced TNFalpha upregulation at 0.0216 mg, po measured 2 hrs after LPS challenge; type: functional; outline: as §3
Mus musculus [26] = assay: Antiinflammatory activity in mouse assessed as inhibition of LPS-induced TNFalpha upregulation at 0.065 mg, po measured 2 hrs after LPS challenge; type: functional; outline: as §3
Mus musculus [27] = assay: Antiinflammatory activity in mouse assessed as inhibition of LPS-induced TNFalpha upregulation at 0.216 mg, po measured 2 hrs after LPS challenge; type: functional; outline: as §3
[28] = Half life in Sprague-Dawley rat at 1 mg/kg, iv administered as single dose; type: ADME, organism-based; parameters: dose 1 mg/kg, route intravenous; details: in vivo
Outline: (§5)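 Male Sprague-Dawley rats, three per compound, receive a single intravenous dose in 5% DMSO in 0.9% saline. Food and water are given ad libitum. Plasma is taken at 5, 15, 30, 60, 120, 180, 240 and 480 min. Drug is measured by LC/MS/MS after extraction with 0.1% formic acid in acetonitrile. The curve is back-extrapolated to time zero assuming an initial volume of 0.26 L/kg.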

[29] = Volume of distribution at steady state in Sprague-Dawley rat at 1 mg/kg, iv administered as single dose; type: ADME, organism-based; parameters: dose 1 mg/kg, route intravenous; details: in vivo, read-out: Vdss; outline: as §5
Rattus norvegicus [30] = assay: AUC (0 to t) in Sprague-Dawley rat at 1 mg/kg, iv administered as single dose; type: ADME, organism-based, Plasma; parameters: dose 1 mg/kg, route intravenous; details: in vivo
Outline: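 Male Sprague-Dawley rats, three per compound per route, single dose. IV vehicle 5% DMSO in 0.9% saline; oral gavage vehicle 1% carboxymethylcellulose in 0.9% saline; fed ad libitum. Plasma taken 5–480 min post-dose, extracted with 0.1% formic acid in acetonitrile, quantified by LC/MS/MS (positive mode). AUC(0–t) by linear/log trapezoidal rule; IV curve back-extrapolated assuming initial volume 0.26 L/kg.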

[31] = Fractional bioavailability in Sprague-Dawley rat at 3 mg/kg, po administered as single dose; type: ADME, organism-based; details: in vivo
Outline: (§6)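 Male Sprague-Dawley rats, three per compound, receive a single oral dose by gavage in 1% carboxymethylcellulose in 0.9% saline, with food and water ad libitum. Plasma is sampled from 5 to 480 min and drug is quantified by positive-mode LC/MS/MS after acetonitrile/formic acid extraction. The lower limit of quantitation is about 2 ng/mL. Exposure is AUC(0→t) by the linear/log trapezoidal rule, and F is oral fractional bioavailability.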

Rattus norvegicus [32] = assay: Plasma concentration in Sprague-Dawley rat at 3 mg/kg, po administered as single dose; type: ADME, organism-based; parameters: dose 3 mg/kg, route oral; details: in vivo; outline: as §6

Chain of C-C chemokine receptor type 2 (Homo sapiens) (P41597 whole entry, looked up): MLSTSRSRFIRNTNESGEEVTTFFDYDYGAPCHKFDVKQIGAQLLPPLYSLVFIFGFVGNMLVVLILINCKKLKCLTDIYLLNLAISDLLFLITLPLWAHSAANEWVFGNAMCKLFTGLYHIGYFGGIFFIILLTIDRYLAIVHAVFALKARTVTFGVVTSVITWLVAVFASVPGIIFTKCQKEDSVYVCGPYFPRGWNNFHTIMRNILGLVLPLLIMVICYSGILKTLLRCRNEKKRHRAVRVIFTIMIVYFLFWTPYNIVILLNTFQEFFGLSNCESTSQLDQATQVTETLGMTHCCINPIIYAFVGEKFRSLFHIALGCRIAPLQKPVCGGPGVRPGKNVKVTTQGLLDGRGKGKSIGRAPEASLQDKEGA

ED50 [1]: 4.5 nM
inhibition [2]: 98.5%
inhibition [3]: 101%
inhibition [4]: 69%
inhibition [5]: 36%
inhibition [6]: 20%
inhibition [7]: 5%
Compound: CCCCCCCCCCC(C)(C)C(=O)N[C@@H]1CCCCNC1=O

ED50 [1]: 0.8 nM
Compound: O=C(N[C@H]1CCCCNC1=O)C1=CCCCC1

ED50 [1]: 0.44 nM
inhibition [2]: 100%
inhibition [3]: 101%
inhibition [4]: 98%
inhibition [5]: 46%
inhibition [6]: 14%
inhibition [7]: 26%
Compound: O=C1NCCCC[C@H]1NC(=O)C12CC3CC(CC(C3)C1)C2

ED50 [1]: 4 nM
Compound: CCCCCCCCCC(C)(C)CC(=O)N[C@H]1CCCCNC1=O

ED50 [1]: 0.09 nM
inhibition [2]: 100%
inhibition [3]: 98%
inhibition [4]: 100%
inhibition [5]: 99%
inhibition [6]: 11%
half-life [28]: 16 min
Vd [29]: 0.8 L/kg
AUC (Rattus norvegicus [30]): 477 ng·min/mL
bioavailability [31]: < 1%
Cp (Rattus norvegicus [32]): < 2 ng/mL
Compound: O=C1NCCCC[C@@H]1NC(=O)C12CC3CC(CC(C3)C1)C2
ED50 (Mus musculus [8]): 2 µg/kg
inhibition (INH) (Mus musculus [9]): 90%
inhibition (INH) (Mus musculus [10]): -12%
ED50 (Mus musculus [11]): 0.5 µg/kg
inhibition (INH) (Mus musculus [12]): 90%
inhibition (INH) (Mus musculus [13]): 29%
inhibition (INH) (Mus musculus [14]): 56%
inhibition (INH) (Mus musculus [15]): 71%
inhibition (INH) (Mus musculus [16]): 89%
inhibition (INH) (Mus musculus [17]): 89%
inhibition (INH) (Mus musculus [18]): 8%
inhibition (INH) (Mus musculus [19]): 30%
inhibition (INH) (Mus musculus [20]): 60%
inhibition (INH) (Mus musculus [21]): 59%
inhibition (INH) (Mus musculus [22]): 76%
inhibition (INH) (Mus musculus [23]): 78%
inhibition (INH) (Mus musculus [24]): 71%
inhibition (INH) (Mus musculus [25]): 75%
inhibition (INH) (Mus musculus [26]): 83%
inhibition (INH) (Mus musculus [27]): 91%
